Among the data in ChEMBL document CHEMBL2169809, “Identification of high-affinity P2Y₁₂ antagonists based on a phenylpyrazole glutamic acid piperazine backbone” (J Med Chem, 2012) are Ki and IC50 values, retold here.

As usually defined, the Ki is a measure of affinity in units of concentration, obtained from inhibition or displacement. What is called IC50 is the midpoint of a concentration-inhibition curve.

In the first assay the target is P2Y purinoceptor 12 (Homo sapiens, UniProt Q9H244). Description: Displacement of [33P]2-MeS-ADP from human recombinant P2Y12 receptor expressed in CHO cell membranes by scintillation counting method.
P2Y purinoceptor 12, sequence (Q9H244 whole entry): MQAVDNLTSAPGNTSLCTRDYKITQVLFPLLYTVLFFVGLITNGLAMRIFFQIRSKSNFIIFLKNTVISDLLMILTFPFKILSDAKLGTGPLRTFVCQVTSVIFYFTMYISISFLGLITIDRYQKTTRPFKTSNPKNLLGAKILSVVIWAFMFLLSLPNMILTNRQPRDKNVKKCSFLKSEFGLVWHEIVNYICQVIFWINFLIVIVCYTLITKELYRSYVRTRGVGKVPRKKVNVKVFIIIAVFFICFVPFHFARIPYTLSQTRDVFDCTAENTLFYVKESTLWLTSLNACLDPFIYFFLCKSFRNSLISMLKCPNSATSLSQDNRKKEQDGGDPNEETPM
Consider `CCOC(=O)N1CCN(C(=O)[C@H](CCC(=O)O)NC(=O)c2cc(OCC(=O)N3CC[C@H]3C(=O)NC3CCC3)n(-c3ccccc3)n2)CC1`, for which the Ki came out at 42 nM. Same read-out and setting: with `CCOC(=O)N1CCN(C(=O)[C@H](CCC(=O)O)NC(=O)c2cc(OCC(=O)N3CCC(C(=O)NC4CCC4)C3)n(-c3ccccc3)n2)CC1` (stereo not given in full) the figure was 238 nM; with `CCOC(=O)N1CCN(C(=O)[C@H](CCC(=O)O)NC(=O)c2cc(OCC(=O)N3CC(C(=O)NC4CCC4)C3)n(-c3ccccc3)n2)CC1`, 613 nM; with `CCOC(=O)N1CCN(C(=O)[C@H](CCC(=O)O)NC(=O)c2cc(OCC(=O)N3CCC[C@H]3C(=O)N3CCCC3)n(-c3ccccc3)n2)CC1`, 219 nM.

`CCOC(=O)N1CCN(C(=O)[C@H](CCC(=O)O)NC(=O)c2cc(OCC(=O)N3CCC[C@H]3c3nc(C)c[nH]3)n(-c3ccccc3)n2)CC1`: the inhibition constant (Ki) was found to be 56 nM. Still for that read-out and setting: the figure for `CCOC(=O)N1CCN(C(=O)[C@H](CCC(=O)O)NC(=O)c2cc(OCC(=O)N3CCC[C@H]3c3ccccc3)n(-c3ccccc3)n2)CC1` is 33 nM. Still for that read-out and setting: with `CCOC(=O)N1CCC(NC(=O)[C@H](CCC(=O)O)NC(=O)c2cc(OCC(=O)N3CCC[C@H]3C(=O)NC3CCC3)n(-c3ccccc3)n2)CC1` the figure was greater than 5000 nM. The same measure, in the same setting: with `CCOC(=O)N1CCN(C(=O)[C@H](CCC(=O)O)NC(=O)c2cc(OCC(=O)N3CCCC3=O)n(-c3ccccc3)n2)CC1` the figure was 173 nM. Turning to `CCOC(=O)N1CCN(C(=O)[C@H](CCC(=O)O)NC(=O)c2cc(OCC(=O)N3CCC[C@H]3C(N)=O)n(-c3ccccc3)n2)CC1`, the Ki is 283 nM. Same read-out and setting: with `CCOC(=O)N1CCN(C(=O)[C@H](CCC(=O)O)NC(=O)c2cc(OCC(=O)N3CCC[C@H]3C(=O)NC)n(-c3ccccc3)n2)CC1` the figure was 536 nM.

With `CCNC(=O)[C@@H]1CCCN1C(=O)COc1cc(C(=O)N[C@@H](CCC(=O)O)C(=O)N2CCN(C(=O)OCC)CC2)nn1-c1ccccc1`, the inhibition constant (Ki) was determined as 303 nM. On the same count and under the same terms, the figure for `CCOC(=O)N1CCN(C(=O)[C@H](CCC(=O)O)NC(=O)c2cc(OCC(=O)N3CCC[C@H]3C(=O)NC(C)C)n(-c3ccccc3)n2)CC1` is 56 nM; for `CCOC(=O)N1CCN(C(=O)[C@H](CCC(=O)O)NC(=O)c2cc(OCC(=O)N3CCC[C@H]3C(=O)NC3CC3)n(-c3ccccc3)n2)CC1` it is 105 nM; for `CCOC(=O)N1CCN(C(=O)[C@H](CCC(=O)O)NC(=O)c2cc(OCC(=O)N3CCC[C@@H]3C(=O)NC3CC3)n(-c3ccccc3)n2)CC1` it is 958 nM. Same read-out and setting: with `CCOC(=O)N1CCN(C(=O)[C@H](CCC(=O)O)NC(=O)c2cc(OCC(=O)N3CCC[C@H]3C(=O)N(C)C3CCC3)n(-c3ccccc3)n2)CC1` the figure was 27 nM; with `CCOC(=O)N1CCN(C(=O)[C@H](CCC(=O)O)NC(=O)c2cc(OC(C)(C)C(=O)OCC)c3ccc(C)cc3n2)CC1`, 86 nM.

Turning to `CCOC(=O)N1CCN(C(=O)[C@H](CCC(=O)O)NC(=O)c2cc(OCC(=O)C3CCC3)n(-c3ccccc3)n2)CC1`, the inhibitory constant (Ki) came to 574 nM. With `CCOC(=O)N1CCN(C(=O)[C@H](CCC(=O)O)NC(=O)c2cc(OCC(N)=O)n(-c3ccccc3)n2)CC1`, the inhibition constant Ki came out at 2720 nM. As for `CCOC(=O)N1CCN(C(=O)[C@H](CCC(=O)O)NC(=O)c2cc(OCC(=O)N(CC)CC)n(-c3ccccc3)n2)CC1`, the inhibition constant (Ki) was greater than 5000 nM.

With `CCOC(=O)N1CCN(C(=O)[C@H](CCC(=O)O)NC(=O)c2cc(OCC(=O)N3CC[C@@H](O)C3)n(-c3ccccc3)n2)CC1`, the Ki came out at 459 nM. Same read-out and setting: the figure for `CCOC(=O)N1CCN(C(=O)[C@H](CCC(=O)O)NC(=O)c2cc(=O)n(-c3ccccc3)[nH]2)CC1` is greater than 5000 nM; for `CNc1cc2[nH]c(=O)n(-c3ccc(NC(=O)NS(=O)(=O)c4ccc(Cl)s4)cc3)c(=O)c2cc1F` [ELINOGREL] it is 23 nM; for `CCCSc1nc(N[C@@H]2C[C@H]2c2ccc(F)c(F)c2)c2nnn([C@@H]3C[C@H](OCCO)[C@@H](O)[C@H]3O)c2n1` [TICAGRELOR] it is 14 nM.

In another assay the test system is Platelet. Description: Inhibition of ADP-stimulated platelet aggregation in human platelet rich plasma by 96-well format based turbidimetric method. Format: functional. The gist of the method:
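Citrated (ACD-A) donor blood was spun at 150g for 15 min at room temperature to give PRP. PRP was adjusted with PPP to 3 × 10^8 platelets/mL. Compound, diluted in NaCl, was preincubated with hPRP for 5 min before ADP was added.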
For `CCCCOC(=O)N1CCN(C(=O)[C@H](CCc2nnn[nH]2)NC(=O)c2cc(OCC(=O)N3CCC[C@H]3C(=O)NC3CCC3)n(-c3ccccc3)n2)CC1`, the 50% inhibitory concentration (IC50) turned out to be 50 nM.

Compound `CCOC(=O)N1CCN(C(=O)[C@H](CCC(=O)O)NC(=O)c2cc(OCC(=O)N3CC[C@H]3C(=O)NC3CCC3)n(-c3ccccc3)n2)CC1` showed an IC50 of 76 nM.

Turning to `CCOC(=O)N1CCN(C(=O)[C@H](CCC(=O)O)NC(=O)c2cc(OCC(=O)N3CCC(C(=O)NC4CCC4)C3)n(-c3ccccc3)n2)CC1` (stereo not given in full), the IC50 came to 3130 nM. In turn, `CCOC(=O)N1CCN(C(=O)[C@H](CCC(=O)O)NC(=O)c2cc(OCC(=O)N3CC(C(=O)NC4CCC4)C3)n(-c3ccccc3)n2)CC1` returned an IC50 of 2940 nM. Same read-out and setting: with `CCOC(=O)N1CCN(C(=O)[C@H](CCC(=O)O)NC(=O)c2cc(OCC(=O)N3CCC[C@H]3C(=O)N3CCCC3)n(-c3ccccc3)n2)CC1` the figure was 600 nM; with `CCOC(=O)N1CCN(C(=O)[C@H](CCC(=O)O)NC(=O)c2cc(OCC(=O)N3CCC[C@H]3c3nc(C)c[nH]3)n(-c3ccccc3)n2)CC1`, 380 nM; with `CCOC(=O)N1CCC(NC(=O)[C@H](CCC(=O)O)NC(=O)c2cc(OCC(=O)N3CCC[C@H]3C(=O)NC3CCC3)n(-c3ccccc3)n2)CC1`, greater than 5000 nM.

On to `CCOC(=O)N1CCN(C(=O)[C@H](CCC(=O)O)NC(=O)c2cc(OCC(=O)N3CCCC3=O)n(-c3ccccc3)n2)CC1`, for which the half-maximal inhibitory concentration (IC50) was determined as 900 nM.

With `CCOC(=O)N1CCN(C(=O)[C@H](CCC(=O)O)NC(=O)c2cc(OCC(=O)N3CCC[C@H]3C(N)=O)n(-c3ccccc3)n2)CC1`, the 50% inhibitory concentration (IC50) is 3100 nM. Still for that read-out and setting: with `CCOC(=O)N1CCN(C(=O)[C@H](CCC(=O)O)NC(=O)c2cc(OCC(=O)N3CCC[C@H]3C(=O)NC)n(-c3ccccc3)n2)CC1` the figure was 1460 nM.

With `CCNC(=O)[C@@H]1CCCN1C(=O)COc1cc(C(=O)N[C@@H](CCC(=O)O)C(=O)N2CCN(C(=O)OCC)CC2)nn1-c1ccccc1`, the IC50 was determined as 475 nM. As for `CCOC(=O)N1CCN(C(=O)[C@H](CCC(=O)O)NC(=O)c2cc(OCC(=O)N3CCC[C@H]3C(=O)NC3CC3)n(-c3ccccc3)n2)CC1`, 13 nM corresponded to half-maximal inhibition (IC50). The same measure, in the same setting: the figure for `CCOC(=O)N1CCN(C(=O)[C@H](CCC(=O)O)NC(=O)c2cc(OCC(=O)N3CCC[C@H]3C(=O)N(C)C3CCC3)n(-c3ccccc3)n2)CC1` is 220 nM. The same measure, in the same setting: the figure for `CCOC(=O)N1CCN(C(=O)[C@H](CCC(=O)O)NC(=O)c2cc(OC(C)(C)C(=O)OCC)c3ccc(C)cc3n2)CC1` is 2600 nM. On the same count and under the same terms, the figure for `CCOC(=O)N1CCN(C(=O)[C@H](CCC(=O)O)NC(=O)c2cc(OCC(=O)C3CCC3)n(-c3ccccc3)n2)CC1` is 7410 nM; for `CCOC(=O)N1CCN(C(=O)[C@H](CCC(=O)O)NC(=O)c2cc(OCC(N)=O)n(-c3ccccc3)n2)CC1` it is 9050 nM; for `CCOC(=O)N1CCN(C(=O)[C@H](CCC(=O)O)NC(=O)c2cc(OCC(=O)N(CC)CC)n(-c3ccccc3)n2)CC1` it is greater than 10000 nM. For `CCOC(=O)N1CCN(C(=O)[C@H](CCC(=O)O)NC(=O)c2cc(OCC(=O)N3CC[C@@H](O)C3)n(-c3ccccc3)n2)CC1`, the 50% inhibitory concentration (IC50) stood at 1370 nM. Still for that read-out and setting: with `CCOC(=O)N1CCN(C(=O)[C@H](CCC(=O)O)NC(=O)c2cc(=O)n(-c3ccccc3)[nH]2)CC1` the figure was greater than 10000 nM; with `CNc1cc2[nH]c(=O)n(-c3ccc(NC(=O)NS(=O)(=O)c4ccc(Cl)s4)cc3)c(=O)c2cc1F` [ELINOGREL], 2810 nM. Still for that read-out and setting: with `CCCSc1nc(N[C@@H]2C[C@H]2c2ccc(F)c(F)c2)c2nnn([C@@H]3C[C@H](OCCO)[C@@H](O)[C@H]3O)c2n1` [TICAGRELOR] the figure was 1830 nM.

A further assay concerns Platelet. The assay is described as follows: Inhibition of ADP-stimulated platelet aggregation in human platelet rich plasma by light transmission aggregometry based Born method. Format: functional, cell-based.
The compound `CCCCOC(=O)N1CCN(C(=O)[C@H](CCc2nnn[nH]2)NC(=O)c2cc(OCC(=O)N3CCC[C@H]3C(=O)NC3CCC3)n(-c3ccccc3)n2)CC1` registered an IC50 of 79 nM. In other words, the double-digit nanomolar range.
